An excerpt weighted towards active compounds, which were near 2% of everything screened.
M5 ag = agonists of human muscarinic M5 receptor (CHRM5); P08912; CHO-K1 hM5 cells, Fluo-8 calcium fluorescence; 0% DMSO wells, 100% maximal acetylcholine response; activation, % at 3 µM; hit rate 0.19% among 360,000; AID 624037;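 active means activation above the run's mean over test compounds plus 3 SD, cut at about 23% in these data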;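 further: signal is peak over basal fluorescence ratio across the kinetic read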
M5 antag = antagonists of human muscarinic M5 receptor (CHRM5) | inhibition, % at 3 µM | AID 624040 | hit rate 0.59% among 360,000 | P08912 | CHO-hM5 cells, Fluo-8 calcium fluorescence, ACh EC80;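 active means inhibition above a per-plate cutoff, the mean of that plate's test compounds plus 3 SD, cut at about 27% in these data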
M1 antag = human CHRM1 antagonism; P11229; CHO-K1 hM1, Fluo-8 calcium fluorescence, ACh EC80 antagonist; hit rate 1.3% among 360,000; inhibition, % at 3 µM;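 active means percent inhibition above its own plate's cutoff, namely the mean of that plate's compound wells plus 3 SD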;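 further: peak over basal fluorescence ratio during 140 s after agonist addition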
Target sequence (P11229 whole entry, looked up): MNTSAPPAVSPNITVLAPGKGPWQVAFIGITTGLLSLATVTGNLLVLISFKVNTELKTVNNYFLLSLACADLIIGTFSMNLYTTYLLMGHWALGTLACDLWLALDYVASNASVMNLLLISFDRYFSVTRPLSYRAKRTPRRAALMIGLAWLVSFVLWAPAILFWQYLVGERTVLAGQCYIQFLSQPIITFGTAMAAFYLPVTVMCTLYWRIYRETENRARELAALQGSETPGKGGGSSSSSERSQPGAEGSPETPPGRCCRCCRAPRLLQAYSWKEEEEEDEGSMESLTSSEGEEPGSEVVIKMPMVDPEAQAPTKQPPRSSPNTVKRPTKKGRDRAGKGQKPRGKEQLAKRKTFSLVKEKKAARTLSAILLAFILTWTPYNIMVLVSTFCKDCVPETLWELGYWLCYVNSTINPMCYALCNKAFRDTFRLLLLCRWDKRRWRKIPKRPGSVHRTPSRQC
CHRM1 PAM = positive allosteric modulators of human M1 muscarinic receptor | P11229 | CHO-K1 hM1, Fluo-8 calcium fluorescence, ACh EC20; 0% = ACh EC20, 100% = maximal ACh | activation, % at 3 µM | hit rate 0.088% among 360,000; in the data active means activation above about 19%, passing the limit was not always enough
M1 ag = human M1 muscarinic receptor agonism; P11229; CHO-K1 hM1, Fluo-8 calcium fluorescence, agonist mode; 0% DMSO, 100% acetylcholine EC100; activation, % at 3 µM; hit rate 0.33% among 360,000;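 active means activation above the run's mean compound activation plus 3 SD, cut at about 16% in these data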;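 further: peak over basal fluorescence ratio within a 140 s kinetic read after compound addition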
M5 PAM = positive allosteric modulators of human muscarinic M5 receptor. hit rate 0.3% among 360,000. activation, % at 3 µM. P08912. CHO-K1 hM5, Fluo-8 calcium, ACh EC20 PAM; 0% = ACh EC20, 100% = ACh EC100;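 active means activation above the run cutoff, the mean activation of all test compounds plus 3 SD, cut at about 18% in these data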
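system = human M5 receptor in CHO-K1 cells | reagent = EC20 acetylcholine as agonist stimulus | compound dosing = single-point, 3 µM nominal | incubation = Fluo-8 loading 80 min at 37 °C plus 30 min room temperature | detection = Fluo-8 calcium dye fluorescence, kinetic read | benchmarks = low control EC20 acetylcholine (0%), high control EC100 acetylcholine (100%)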
Of the large screens only hits and unclear results are named; the others gave an inactive call.

O=C(COC(=O)c1ccccc1)Nc1ncc([N+](=O)[O-])s1	none
Clc1ccccc1NN=Cc1ccccn1	none
COc1ccccc1C(CNC(=O)C1COc2ccccc2O1)N1CCCC1 (stereo not given)	M1 antag 77
OC(CCN1CCCCC1)(c1ccccc1)c1ccccc1	M5 antag 99, M1 antag 99
COc1ccccc1N1C(=O)c2cccc3c(N(C)CCO)ccc(c23)C1=O	M5 ag 24
Cc1ccc(Cn2ccc(=O)c(OCc3ccccc3)c2C)cc1	M5 PAM 22
COc1cccc(-c2cc(C(=O)N3CCN(c4ncccn4)CC3)c3ccccc3n2)c1	M1 antag 45
CCC1CN2CCc3cc(OC)c(OC)cc3C2CC1CC1c2cc(OC)c(OC)cc2CCN1C(=O)C(Cc1c[nH]c2ccccc12)NC(=O)OC(C)(C)C (stereo not given)	M5 antag 27
COc1ccccc1N/C(N)=N/c1nc(C)cc(C)n1	none
O=C1NC[C@@H](CCCCN2C[C@H](Cc3ccccc3)N(CCC3CCCCC3)C(=O)C2=O)N(CC2CCCCC2)C1=O	none (no result: M1 antag, CHRM1 PAM, M1 ag)
COc1ccc(Cc2n[nH]c(=S)n2NC(=O)Nc2ccc(Cl)c(Cl)c2)cc1	M5 antag 30
Cc1cc(/C=N/NC(=O)c2ccsc2)c(C)n1-c1cnccn1	M5 PAM 28
C=CCn1c(SCC(=O)NCc2ccccc2)nnc1C1CCCCC1	M5 PAM 25
Cc1csc2c(N3CCN(C(=S)Nc4ccc(C(F)(F)F)cc4)CC3)ncnc12	M5 antag 29.9
CC(C)NC(=O)c1ccc(CN2CCC(Cc3ccccc3)CC2)cc1	M1 antag 84
CCc1ccc(C2C(C(=O)O)c3ccccc3C(=O)N2C)cc1 (stereo not given)	none
COc1ccc(-n2nc([N+](=O)[O-])c(=NCc3cccnc3)n2O)cc1	none
CCOc1ccc(S(=O)(=O)N2CCN=C2c2ccccc2)c(C)c1C	none
O=C(COc1cccc(Cl)c1)NNC(=S)Nc1ccccc1	none
O=C(c1cc(-c2ccc(Br)cc2)nc2ccccc12)N1CCN(c2ccccc2O)CC1	none
Cc1ccc(Cn2nc(C)c(NC(=O)CCCn3nc([N+](=O)[O-])c(Cl)c3C)c2C)cc1	CHRM1 PAM 21
CCN(CC)CCCn1c2c(c(SCC(=O)Nc3cc(OC)cc(OC)c3)nc1=O)CCC2	M1 antag 29
O=c1c2c(nc3n1CCCCC3)-c1ccccc1CC21CCCC1	M1 antag 30.9
CCOc1ccc(/C=C/C(=O)c2ccccc2)cc1	none
CN1CCN(C(=O)CN(c2cccc(Cl)c2)S(=O)(=O)c2ccccc2)CC1	M1 antag 28.1
O=C1c2ccccc2C(=O)c2cc(N3CCCCC3)ccc21	M5 ag 72, M5 antag 34
COC(=O)c1ccc(C23CC4(C2)[C@H](CN(C)[C@@H]4c2ccccc2)C3c2ccc(C(F)(F)F)cc2)cc1 (stereo not given in full)	none
CCOC(=O)C1CCN(C(=O)c2sc3ncn(CC(=O)N4CCCCC4)c(=O)c3c2C)CC1	none
O=c1c2ccccc2nnn1Cc1nnc(-c2ccccc2Br)o1	M1 ag 16
CCCCN1C(=O)C(CC(=O)NCCCN(C)C)CC(C(=O)N2CCCCCC2)=C1C (stereo not given)	none (no result: M1 antag, CHRM1 PAM, M1 ag)
CN(Cc1ccc(OC(F)F)cc1)C(=O)c1ccc(S(=O)(=O)N(C)c2ccccc2)cc1	none
CC(/C=N/NC(=O)c1sc(N)nc1C)=C\c1ccccc1	M1 ag 25.1
O=C(NNC(=S)NC(=O)c1ccccc1Cl)c1cccc([N+](=O)[O-])c1	M1 ag 19
COC(=O)c1cccc(NC(=O)CN2C(=O)c3ccccc3C2=O)c1	none
CC(C)Oc1ccc(CN2CCC2(C)C(=O)NCc2cccc3ccccc23)cc1 (stereo not given)	none
O=C1NC(=S)NC1=Cc1ccccc1O	M5 ag 110, M5 antag 31, M1 ag 19
NC(=O)c1ccc(C(F)(F)F)n(Cc2c(Cl)cccc2Cl)c1=O	CHRM1 PAM 20
CCNC(=S)NC1CC2CCCC(C1)N2Cc1ccc(C)cc1 (stereo not given)	M1 antag 69
COC(=O)c1ccc(NC(=S)NCCc2cccc(C)c2)cc1	M5 antag 28
Cc1cccc(N2C(=O)N3[C@H](c4ccc(Cl)cc4)[C@@H]4C(=O)N(C5CCCCC5)C(=O)[C@@H]4[C@]3(Cc3ccc(Cl)cc3)C2=O)c1	M5 PAM 19
Oc1ccc2ccccc2c1C=Nc1ccccc1Br	none
COC(=O)CN1C(=O)Nc2ccc(C)cc2C1c1ccccc1 (stereo not given)	none
C[N+]1(CCOC(=O)C2(c3ccccc3)CCCC2)CCCCC1	M5 antag 98, M1 antag 100
CCN(CC1CCCN(CCc2cccc(F)c2)C1)C(=O)c1cc2ccccc2o1 (stereo not given)	M1 antag 53
O=[N+]([O-])c1cc(S(=O)(=O)Oc2ccccc2)ccc1Cl	none
Cc1nn(C)cc1CNC(=O)c1cc2n(n1)C(C(F)(F)F)CC(c1cccs1)N2 (stereo not given)	M1 antag 23
OC(c1ccccc1)c1nc(-c2cccs2)cs1 (stereo not given)	none
CCCCNc1c(-c2cccc(-c3cc(C(C)=O)cs3)c2)nc2ccc(C)cn12	M1 antag 37
CN1CCN(c2ncnc3c2ncn3[C@H]2CN(Cc3ccc4c(c3)OCO4)C[C@@H](CO)O2)CC1	none
COCCN1C(=O)c2ccccc2C1c1nc2ccccc2[nH]1 (stereo not given)	none
COc1ccc(NC(=O)CN(C)C(=O)c2oc3ccccc3c2C)cc1	none
O=C(CCCN=C1NS(=O)(=O)c2ccccc21)OCC(=O)c1ccc(F)cc1	M1 ag 22
O=C(C[C@H]1C=C[C@@H](NS(=O)(=O)c2ccccc2)[C@@H](CO)O1)NCc1ccc(Cl)c(Cl)c1	none (no result: M1 antag, CHRM1 PAM, M1 ag)
O=C(C1CCN(c2nnc(N3CCCC3=O)s2)CC1)N1CCN(c2cccc(C(F)(F)F)c2)CC1	M1 antag 77
CC1(c2ccc(OC(F)F)cc2)NC(=O)N(CC(=O)Nc2ccc3c(c2)OCO3)C1=O (stereo not given)	M5 ag 41, M1 ag 39
O=C(/C=C/c1ccccc1)NC(NC(=S)Nc1ccc(Cl)cc1)C(Cl)(Cl)Cl (stereo not given)	none
COc1cc(OC)cc(C(=O)N2CCN(S(C)(=O)=O)CC2)c1	M5 PAM 31
O=C1Nc2ccccc2-n2nnnc2C1N1CCN(c2ccc(C(F)(F)F)cc2[N+](=O)[O-])CC1 (stereo not given)	M5 ag 24 (no result: M1 antag, CHRM1 PAM, M1 ag)
Cc1ccc(S(=O)(=O)NC[C@H]2O[C@@H](n3ccc(N)nc3=O)[C@H](O)[C@@H]2O)s1	none
O=C(Cc1ccc(NS(=O)(=O)c2cccc(C(F)(F)F)c2)cc1)NCCN1CCOCC1	none
CCc1nc2c(OCc3ccc(F)c(F)c3)cccn2c1N(C)C(=O)C1CC1	M1 antag 25

Source: PubChem BioAssay
